Screening results: PubChem BioAssay, several laboratories
sEH inh: inhibitors of human soluble epoxide hydrolase; P34913; inhibition, % at 2 µM; 91,000 tested, 0.34% active; AID 707; recombinant human sEH enzymatic activity assay; in the data active = inhibition above about 80%
Target sequence (P34913 whole entry, looked up): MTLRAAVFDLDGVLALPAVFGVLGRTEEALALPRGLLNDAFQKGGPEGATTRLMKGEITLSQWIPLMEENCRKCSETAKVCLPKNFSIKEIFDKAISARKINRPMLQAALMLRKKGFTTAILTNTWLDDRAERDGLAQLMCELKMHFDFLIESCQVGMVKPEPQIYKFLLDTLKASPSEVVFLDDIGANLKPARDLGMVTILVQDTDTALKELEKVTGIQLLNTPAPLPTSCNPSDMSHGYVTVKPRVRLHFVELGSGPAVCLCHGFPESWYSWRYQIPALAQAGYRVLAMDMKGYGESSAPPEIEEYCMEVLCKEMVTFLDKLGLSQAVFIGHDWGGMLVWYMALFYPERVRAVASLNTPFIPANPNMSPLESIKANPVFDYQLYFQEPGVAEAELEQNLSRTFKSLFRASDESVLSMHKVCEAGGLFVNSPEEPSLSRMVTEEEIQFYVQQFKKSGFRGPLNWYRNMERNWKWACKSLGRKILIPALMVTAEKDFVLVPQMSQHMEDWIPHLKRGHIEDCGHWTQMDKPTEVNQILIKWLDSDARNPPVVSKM
SDO1 yeast rescue: sdo1-depleted yeast growth rescue; S. cerevisiae sdo1-depleted JHY4D growth rescue, OD600 30 h; active compounds read high; pdr5 snq2 efflux-pump mutant strain; z-score at 10 µM; 140,000 tested, 0.21% active;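 active = z-score above 3 at both the 24 hr and the 30 hr optical density reads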;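 also: z-score against mean and SD of all compound wells on the same plate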
Yeast growth inh: reduces growth of yeast BB579 in restrictive medium | S. cerevisiae BB579 growth, OD615, 48 h | inhibition, % at 10 µM | 140,000 tested, 0.51% active | AID 804;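 active = inhibition above a set limit, 3 SD over the mean compound inhibition, cut at about 44% in these data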
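Test system: S. cerevisiae DeaD strain BB579 yeast; Medium: restrictive CSMM-D medium; Compound: one dose, 10 µM compound with 0.25% DMSO; Incubation: 4 h cell preincubation, 48 h compound exposure, 30 °C humidified; Signal: OD at 615 nm; Benchmarks: amphotericin B at 10 µg/mL as positive control.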
sEH activator: activators of human soluble epoxide hydrolase; 91,000 tested, 0.04% active; activation, % at 2 µM; purified human sEH enzymatic activity, activator screen; AID 717; P34913; in the data active = activation above about 37%
Yeast lifespan up: yeast lifespan extension | S. cerevisiae growth with nicotinamide, OD615; deaD strain in restrictive glucose medium | inhibition of the nicotinamide effect, % at 10 µM | 130,000 tested, 0.68% active | AID 775;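 active = inhibition above a set limit, placed 3 SD over the median of all compounds, cut at about 26% in these data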;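 also: 0% = nicotinamide-treated wells and 100% = cells grown without nicotinamide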
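System: Modified budding yeast, DeaD strain | Buffer or medium: Restrictive glucose medium | Also added: 1.5 mM nicotinamide | Doses: 10 µM single point, 0.25% DMSO | Schedule: 48 h compound exposure at 30 °C, humidified | Detection: Absorbance at 615 nm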
Measles CPE: protection of cells from measles virus. Measles virus-infected cells, CPE protection, absorbance. protection (pct of control), % at 4 µM. 140,000 tested, 1.5% active. AID 841; in the data active = protection mostly above about 24%, no sharp cut-off; inactive = mostly below about 26%
An asterisk follows results filed as active; · = not tested or not shown; [ ] = remark or other dose. The list is not random: actives were taken first. Their share in the collection is about 3%.

SMILES	sEH inh	SDO1 yeast rescue	Yeast growth inh	sEH activator	Yeast lifespan up	Measles CPE
COc1ccc(CCNC(=O)CN2CCC(C)CC2)cc1OC	1	0.26	-20	1	14	32*
CCOC(=O)CNNC(=O)Nc1ccc(Cl)c(Cl)c1	·	0.5	9	·	-7	21*
CCN(CC)S(=O)(=O)c1ccc(/C=C/C(=O)OCC(=O)Nc2ccc(S(N)(=O)=O)cc2)cc1	·	-0.05	-37	·	0	28*
CC(=O)c1c(C)[nH]c(C(=O)NCc2ccccc2Cl)c1C	85*	0.48[8.9 µM]	-11	-85	-21	24
CCN1CCN(Cc2c(OC)ccc3ccccc23)CC1	-7	1.5	-18	10	-5	4
CCOCCCNC(=S)NNC(=O)CCn1nc(C)c(Br)c1C	-2	1	-26	4	-9	39*
Cc1cc(C)c[n+](CC(=O)c2cc3ccccc3oc2=O)c1	1	-0.07	-36	-1	5	10
COc1cccc(C=Nc2cc(C)cc(C)c2)c1O	·	0.66	-10	·	-5	6
CCn1ncc(Br)c1C(=O)Nc1ccn(C23CC4CC(CC(C4)C2)C3)n1	·	-1.2	-9	·	-5	41*
CCOc1cc(C(=O)N/N=C/C2CC=CCC2)cc(OCC)c1OCC (stereo not drawn)	·	-0.31	-10	·	2	21
CN(C)CCCNC(CC(=O)Nc1cccc([N+](=O)[O-])c1)C(=O)O (stereo not drawn)	·	2.2	-63	·	6	8
O=C(CSc1nnc(SCc2ccc(Cl)cc2)s1)c1ccc2c(c1)OCO2	·	-0.17	-53	·	9	14
COc1ccccc1NC(=O)CCC(=O)O	8	0.05	-26	-6	-11	71*
c1ccc2c(-n3cccn3)cccc2c1	-16	0.35	-72	19	-17	39*
CCOC(=O)Cc1nn2c(=O)cc(C)nc2s1	-9	1.4	-19	5	-7	46*
CCOC(=O)Cc1csc(/C(=N/O)C(N)=O)n1	12	0.5	-73	-12	6	33*
O=C(CSc1ccccn1)Nc1nc2ccc(Br)cc2s1	-12	-1.9	3	13	-9	21
COc1ccccc1/C=C/C=N/n1c(-c2cc(C)[nH]n2)n[nH]c1=S	·	2.5	-17	·	-5	57*
COc1ccc2c(c1)[nH]c1c(Cl)ncnc12	·	0.98	61*	·	-10	7
O=C(c1ccc(F)cc1)N1CCN(c2cc(N3CCCCC3)c(F)cc2[N+](=O)[O-])CC1	5	-1.5	-41	-5	-4	7
O=C(/C=C/c1ccccc1)CC(O)(c1ccccc1)C(F)(F)F (stereo not drawn)	5	-2	-27	-8	35*	5
COc1ccc(CN(CC2CCCO2)C(=O)CN2C(=O)COc3ccccc32)cc1OC (stereo not drawn)	9	-0.26	10	-8	·	12
Cc1ccccc1C(=O)NC1CCN(C(=O)N(c2ccccc2)c2ccccc2)CC1	9	0.98	-15	-10	-5	4
CCC(C)NC(=O)c1cc(CC(C)C)on1 (stereo not drawn)	-16	-0.46	2	16	0	54*
Cc1nc(-c2c(-c3ccc(O)cc3O)noc2C(F)(F)F)cs1	·	0.02	-54	·	-15	16
SMILES	sEH inh	SDO1 yeast rescue	Yeast growth inh	sEH activator	Yeast lifespan up	Measles CPE
CC(C)(C)C(=O)Cn1c(=N)n(Cc2ccccc2)c2ccccc21	·	-2.6	-22	·	32*	11
CCCc1[nH]nc2c1C(c1ccncc1)C(C#N)=C(N)O2 (stereo not drawn)	·	0.9	-11	·	-3	10
COc1ccc(CCNC(=O)c2cc(CC(C)C)on2)cc1OC	2	-1.5	11	0	-17	40*
CC(C)=CC(=O)Nc1nnc(C)s1	1	2	-3	-1	·	38*
COc1ccc(-c2cc3nc(C)cc(N4CC(C)CC(C)C4)n3n2)cc1 (stereo not drawn)	-1	-2	71*	5	·	6
COc1cccc(OCC(O)CN(CCO)Cc2ccccc2)c1 (stereo not drawn)	-25	0.29	-13	25	-2	32*
CCOC(=O)c1cc2sccc2n1CC(=O)N1CCc2ccccc21	8	-0.47	-38	-7	-7	25
COc1ccc(C(C(=O)NC(C)(C)C)N(C(=O)CNC(=O)c2cccs2)c2ccc(C)cc2)cc1OC (stereo not drawn)	7	0.28	-15	-5	-14	15
C1=C(CCNCC2CCCCC2)CCCC1	41	0.06	-43	-42	-5	2
COc1ccc(OCC(=O)NCCCN2CCOCC2)cc1	1	0.69	5	-2	·	26
O=C(CN1CCCCC1)Nc1ccccc1	-5	0.87	13	5	3	30*
Cc1cc(C)cc(CC2CC(=O)N(c3nc(C)cc(C)n3)C2=O)c1 (stereo not drawn)	6	-0.59[8.5 µM]	-30	-5	-11	4
COc1ccc(Br)cc1C(=O)N/N=C/c1ccc2c(c1)n(C)c(=O)n2C	·	1.6	-48	·	2	37*
CN1CCCCC1=NCCCn1cnc2c1c(=O)n(C)c(=O)n2C	6	0.2	-22	-4	-10	19*
c1ccc(-c2nc(NCC3CCCO3)c3oc4ccccc4c3n2)cc1 (stereo not drawn)	-8	-1.3	-59	8	-13	80*
Cc1nc(SCC(=O)Nc2ccc3c(c2)OCO3)c(C#N)c2c1CCCC2	·	-1.6	-64	·	-1	42*
COC(=O)c1c(NC(=O)c2ccc(N(C)S(=O)(=O)c3ccc(C)cc3)cc2)sc2c1CCCC2	·	1.1	-35	·	9	4
N#CC(c1ccc(Cl)cc1)(c1ncc(C(F)(F)F)cc1Cl)N1CCOCC1 (stereo not drawn)	-5	0.85	-9	7	-12	3
CC(Sc1nc(-c2ccc(F)cc2)cs1)C(=O)Nc1ccc(Cl)cn1 (stereo not drawn)	·	0.81	-26	·	2	0
FC(F)Oc1ccc(NC(=S)NCC2COc3ccccc3O2)cc1 (stereo not drawn)	·	-0.3	-22	·	2	9
O=C(Nc1ccccc1SCC1CSc2nc3ccccc3c(=O)n21)c1cccc(Cl)c1 (stereo not drawn)	-3	0.39	-23	6	-12	36*
Cc1cc(N=Cc2c(O)ccc3ccccc23)no1	-10	2.4	-13	10	43*	10
COc1cccc(CNC(=O)Nc2cccs2)c1	26	0.33	-18	-23	-7	44*
CCCCCCCCNC(=O)c1cnsn1	·	1.3	20	·	-2	19
O=C1CC(N2CCN(c3nc4ccccc4s3)CC2)C(=O)N1Cc1cccs1 (stereo not drawn)	-5	-2.8	98*	1	-26	14
CNC(=O)c1cc(C)c(-c2ccccc2)s1	-3	0.05	-6	7	-30	49*
